# Activity calls are given as the source filed them.
# Key:
# Rattus norvegicus [1] = assay: Inhibition of sucrose intake in Zucker fa/fa rat at 10 mg/kg, po after 4 hrs; assay type: functional; settings: for inhibition in vivo at 10 mg/kg: Rattus norvegicus, Zucker, po, 4 h
# How it was run: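 Female Zucker fa/fa rats (10-12 weeks, 300-350 g) trained six consecutive days on 5% sucrose with food and water withdrawn; day 7 randomized (n=6), dosed orally 10 mg/kg in 0.5% carboxymethylcellulose (2 mL/kg), exposed to sucrose 1 h later for 4 h. Consumption measured; % inhibition vs vehicle control; one-way ANOVA with Dunnett's test.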
# Cannabinoid receptor 1 = Cannabinoid receptor 1 (Homo sapiens, UniProt P21554); assay: biochemical; assay type: cell-based, HEK293
# Chain of Cannabinoid receptor 1 (P21554 whole entry): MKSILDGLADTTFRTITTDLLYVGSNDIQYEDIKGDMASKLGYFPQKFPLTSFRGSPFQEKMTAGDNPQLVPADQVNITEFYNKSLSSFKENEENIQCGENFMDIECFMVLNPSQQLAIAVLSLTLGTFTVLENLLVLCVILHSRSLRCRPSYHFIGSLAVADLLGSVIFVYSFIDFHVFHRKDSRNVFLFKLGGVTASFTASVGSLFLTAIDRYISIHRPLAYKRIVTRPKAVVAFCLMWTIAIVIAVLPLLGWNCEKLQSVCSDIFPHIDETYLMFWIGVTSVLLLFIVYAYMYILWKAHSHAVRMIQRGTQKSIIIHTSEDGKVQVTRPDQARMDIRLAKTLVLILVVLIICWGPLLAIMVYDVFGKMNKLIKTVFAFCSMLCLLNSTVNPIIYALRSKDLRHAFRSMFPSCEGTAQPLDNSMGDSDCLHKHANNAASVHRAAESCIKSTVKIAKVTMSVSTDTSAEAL
# Cannabinoid receptor 2 = Cannabinoid receptor 2 (Homo sapiens, UniProt P34972); assay: Displacement of [3H]WIN-552122 from human recombinant CB2 receptor expressed in CHOK1 cells; assay type: cell-based, CHO-K1
# Chain of Cannabinoid receptor 2 (P34972 whole entry): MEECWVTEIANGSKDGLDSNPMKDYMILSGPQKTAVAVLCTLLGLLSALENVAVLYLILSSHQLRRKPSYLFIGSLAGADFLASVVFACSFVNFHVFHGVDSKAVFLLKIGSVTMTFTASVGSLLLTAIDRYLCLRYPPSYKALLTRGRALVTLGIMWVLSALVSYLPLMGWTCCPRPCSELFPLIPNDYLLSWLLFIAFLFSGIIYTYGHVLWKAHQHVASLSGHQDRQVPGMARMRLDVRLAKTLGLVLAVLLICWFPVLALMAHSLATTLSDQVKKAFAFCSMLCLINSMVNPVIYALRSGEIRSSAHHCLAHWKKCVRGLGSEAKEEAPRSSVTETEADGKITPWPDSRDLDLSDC
# Rattus norvegicus [2] = assay: Reduction in serum triglyceride level in Zucker fa/fa rat at 10 mg/kg, po after 60 days; assay type: functional, organism-based; parameters: dose 10 mg/kg
# How it was run: (§1)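 Individually housed female obese Zucker fa/fa rats, groups of six, dosed orally daily 1 h before dark phase for 60 days; body weight recorded daily. Day 61 morning retro-orbital blood drawn and serum triglyceride measured by colorimetric kit. One-way ANOVA with Dunnett's test versus control.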
# Rattus norvegicus [3] = assay: Inhibition of body weight gain in Zucker fa/fa rat at 10 mg/kg, po; assay type: functional, organism-based; parameters: dose 10 mg/kg; how it was run: as §1
# [4] = Cmax in fasted Zucker fa/fa rat at 30 mg/kg, po; assay type: ADME, organism-based; parameters: dose 30 mg/kg, route oral; settings: in vivo
# How it was run: (§2)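 Overnight-fasted female obese Zucker fa/fa rats (n=6), single 30 mg/kg oral dose as suspension in 0.5% carboxymethylcellulose sodium in water. Retro-orbital serial bleeds at 10, 20, 40 min and 1, 2, 4, 6, 8, 24, 48 h; plasma extracted liquid-liquid and quantified by LC-MS against spiked-matrix calibration with internal standard. Noncompartmental parameters computed.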
# Mus musculus [5] = assay: Effect on change in body temperature in Swiss albino mouse tetrad model at 10 mg/kg po in presence of 1 mg/kg cannabinoid agonist WIN-55212-2 relative to control; assay type: functional
# How it was run: (§3)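 Female Swiss albino mice (10-12 weeks, 25-30 g), n=6, dosed orally in 0.5% carboxymethylcellulose (10 mL/kg); 1 h later WIN-55212-2 1 mg/kg iv in 0.01% Tween 80/5% DMSO saline. From 30 min on: rectal temperature before and after treatment; hot plate 55 °C, %MPE, 30 s cutoff; ring-test immobility over 5 min; open-field squares crossed in 5 min at 35 min. Compared with WIN-treated controls.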
# Mus musculus [6] = assay: Effect on catalepsy in Swiss albino mouse tetrad model assessed as immobility for 5 mins at 1 mg/kg po after 30 mins by ring test in presence of 1 mg/kg cannabinoid agonist WIN-55212-2 relative to control; assay type: functional; how it was run: as §3
# [7] = Drug concentration in fasted Zucker fa/fa rat white adipose tissue at 30 mg/kg, po after 3 hrs; assay type: ADME, organism-based; parameters: dose 30 mg/kg, route oral; settings: read-out: Drug uptake
# How it was run: (§4)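 Female obese Zucker fa/fa rats (n=6), fasted, single oral 30 mg/kg in 0.5% carboxymethylcellulose; blood, brain and white adipose tissue taken at 3 h. Tissues saline-washed and homogenized in Tris buffer pH 7.4; plasma and homogenates liquid-liquid extracted and assayed by LC-MS (cyano column, ammonium acetate/TFA–acetonitrile 30:70). Values mean ± SEM.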
# Mus musculus [8] = assay: Analgesic activity in Swiss albino mouse tetrad model at 3 mg/kg po by hot plate test in presence of 1 mg/kg cannabinoid agonist WIN-55212-2 relative to control; assay type: functional; how it was run: as §3
# [9] = Half life in fasted Zucker fa/fa rat at 30 mg/kg, po; assay type: ADME, organism-based; parameters: dose 30 mg/kg, route oral; settings: in vivo; how it was run: as §2
# [10] = AUC (0 to infinity) in fasted Zucker fa/fa rat at 30 mg/kg, po; assay type: ADME, organism-based; parameters: time infinity, dose 30 mg/kg, route oral; settings: plasma; how it was run: as §2
# Mus musculus [11] = assay: Effect on change in body temperature in Swiss albino mouse tetrad model at 1 mg/kg po in presence of 1 mg/kg cannabinoid agonist WIN-55212-2 relative to control; assay type: functional; how it was run: as §3
# [12] = Drug concentration in fasted Zucker fa/fa rat brain at 30 mg/kg, po after 3 hrs; assay type: ADME, organism-based; parameters: dose 30 mg/kg, route oral; settings: read-out: Drug uptake; how it was run: as §4
# Mus musculus [13] = assay: Effect on catalepsy in Swiss albino mouse tetrad model assessed as immobility for 5 mins at 10 mg/kg po after 30 mins by ring test in presence of 1 mg/kg cannabinoid agonist WIN-55212-2 relative to control; assay type: functional; how it was run: as §3
# Mus musculus [14] = assay: Effect on catalepsy in Swiss albino mouse tetrad model assessed as immobility for 5 mins at 30 mg/kg po after 30 mins by ring test in presence of 1 mg/kg cannabinoid agonist WIN-55212-2 relative to control; assay type: functional; how it was run: as §3
# [15] = Tmax in fasted Zucker fa/fa rat at 30 mg/kg, po; assay type: ADME, organism-based; parameters: dose 30 mg/kg, route oral; settings: in vivo; how it was run: as §2
# [16] = Drug concentration in fasted Zucker fa/fa rat plasma at 30 mg/kg, po after 3 hrs; assay type: ADME, organism-based; parameters: dose 30 mg/kg, route oral; how it was run: as §4
# Mus musculus [17] = assay: Effect on locomotor activity in Swiss albino mouse tetrad model assessed as number of squares crossed in 5 mins at 3 mg/kg po after 35 mins in presence of 1 mg/kg cannabinoid agonist WIN-55212-2 relative to control; assay type: functional; how it was run: as §3
# Mus musculus [18] = assay: Analgesic activity in Swiss albino mouse tetrad model at 1 mg/kg po by hot plate test in presence of 1 mg/kg cannabinoid agonist WIN-55212-2 relative to control; assay type: functional; how it was run: as §3
# Mus musculus [19] = assay: Effect on locomotor activity in Swiss albino mouse tetrad model assessed as number of squares crossed in 5 mins at 1 mg/kg po after 35 mins in presence of 1 mg/kg cannabinoid agonist WIN-55212-2 relative to control; assay type: functional; how it was run: as §3
# Mus musculus [20] = assay: Effect on change in body temperature in Swiss albino mouse tetrad model at 3 mg/kg po in presence of 1 mg/kg cannabinoid agonist WIN-55212-2 relative to control; assay type: functional; how it was run: as §3
# Mus musculus [21] = assay: Analgesic activity in Swiss albino mouse tetrad model at 30 mg/kg po by hot plate test in presence of 1 mg/kg cannabinoid agonist WIN-55212-2 relative to control; assay type: functional; how it was run: as §3
# Mus musculus [22] = assay: Effect on change in body temperature in Swiss albino mouse tetrad model at 30 mg/kg po in presence of 1 mg/kg cannabinoid agonist WIN-55212-2 relative to control; assay type: functional; how it was run: as §3
# Mus musculus [23] = assay: Analgesic activity in Swiss albino mouse tetrad model at 10 mg/kg po by hot plate test in presence of 1 mg/kg cannabinoid agonist WIN-55212-2 relative to control; assay type: functional; how it was run: as §3
# Mus musculus [24] = assay: Effect on catalepsy in Swiss albino mouse tetrad model assessed as immobility for 5 mins at 3 mg/kg po after 30 mins by ring test in presence of 1 mg/kg cannabinoid agonist WIN-55212-2 relative to control; assay type: functional; how it was run: as §3
# Mus musculus [25] = assay: Effect on locomotor activity in Swiss albino mouse tetrad model assessed as number of squares crossed in 5 mins at 10 mg/kg po after 35 mins in presence of 1 mg/kg cannabinoid agonist WIN-55212-2 relative to control; assay type: functional; how it was run: as §3
# Mus musculus [26] = assay: Effect on locomotor activity in Swiss albino mouse tetrad model assessed as number of squares crossed in 5 mins at 30 mg/kg po after 35 mins in presence of 1 mg/kg cannabinoid agonist WIN-55212-2 relative to control; assay type: functional; how it was run: as §3
smiles,measurement,setting,value
O=C(NN1CCOCC1)C1=NN(c2ccc(Cl)cc2Cl)C(c2ccc(Cl)cc2)C1 (configuration not stated),Inhibition,Rattus norvegicus [1],34.2%
O=C(NN1CCOCC1)C1=NN(c2ccc(Cl)cc2)C(c2ccc(Cl)cc2)C1 (configuration not stated),inhibition in vivo at 10 mg/kg,Rattus norvegicus [1],8.1%
O=C(NN1CCOCC1)C1=NN(c2ccc(Cl)cc2)C(c2ccccc2)C1 (configuration not stated),inhibition in vivo at 10 mg/kg,Rattus norvegicus [1],5.6%
CCCCCc1ccc(C2CC(C(=O)NN3CCOCC3)=NN2c2ccc(Cl)cc2Cl)cc1 (configuration not stated),inhibition in vivo at 10 mg/kg,Rattus norvegicus [1],13.1%
COc1ccc(C2CC(C(=O)NN3CCOCC3)=NN2c2ccc(Cl)cc2Cl)cc1 (configuration not stated),inhibition in vivo at 10 mg/kg,Rattus norvegicus [1],9.4%
O=C(NN1CCOCC1)C1=NN(c2ccc(Cl)cc2Cl)C(c2cccnc2)C1 (configuration not stated),inhibition in vivo at 10 mg/kg,Rattus norvegicus [1],4%
CS(=O)(=O)O.O=C(NN1CCOCC1)C1=NN(c2ccc(Cl)cc2Cl)C(c2ccc(Cl)cc2)C1 (configuration not stated),Inhibition,Rattus norvegicus [1],19.2%
Cl.O=C(NN1CCOCC1)C1=NN(c2ccc(Cl)cc2Cl)C(c2ccc(Cl)cc2)C1 (racemic; form 1),Inhibition,Rattus norvegicus [1]; 10 mg/kg,34.5%
O=C(NN1CCOCC1)C1=NN(c2ccc(Cl)cc2Cl)C(c2ccc(Cl)cc2)C1.O=S(=O)(O)O (racemic; form 2),Ki,Cannabinoid receptor 1,0.334 µM
same,Inhibition,Rattus norvegicus [1]; 10 mg/kg,36.4%
same,Ki,Cannabinoid receptor 2,21.7 µM
O=C(NN1CCOCC1)C1=NN(c2ccc(Cl)cc2Cl)C(c2ccc(Cl)cc2)C1 (racemic; form 2),Activity,Rattus norvegicus [2],Active
same,Activity,Rattus norvegicus [3],Active
"Cl.O=C(NN1CCOCC1)C1=NN(c2ccc(Cl)cc2Cl)C(c2ccc(Cl)cc2)C1 (single isomer, unassigned; 27)",Inhibition,Rattus norvegicus [1]; 10 mg/kg,30.1%
"O=C(NN1CCOCC1)C1=NN(c2ccc(Cl)cc2Cl)C(c2ccc(Cl)cc2)C1.O=S(=O)(O)O (single isomer, unassigned; 28)",Ki,Cannabinoid receptor 1,0.475 µM
same,Inhibition,Rattus norvegicus [1]; 10 mg/kg,15.4%
same,Ki,Cannabinoid receptor 2,26.4 µM
"O=C(NN1CCOCC1)C1=NN(c2ccc(Cl)cc2Cl)C(c2ccc(Cl)cc2)C1.O=S(=O)(O)O (single isomer, unassigned; 30)",Cmax,[4],510 ng/mL
same,Activity,Mus musculus [5],-0.15 °C
same,Activity,Mus musculus [6],85.2%
same,concentration at 3 h,[7],6310 ng/g
same,MPE,Mus musculus [8],12%
same,half-life,[9],17.6 h
same,AUC(0-inf),[10],10000 ng·h/mL
same,Activity,Mus musculus [11],-4.24 °C
same,concentration at 3 h,[12],4860 ng/g
same,Activity,Mus musculus [13],14.2%
same,Activity,Mus musculus [14],18.23%
same,Tmax,[15],3.7 h
same,Ki,Cannabinoid receptor 1,0.15 µM
same,concentration at 3 h,[16],1400 ng/mL
same,Activity,Mus musculus [17],3
same,MPE,Mus musculus [18],24%
same,Activity,Mus musculus [19],0.4
same,Inhibition,Rattus norvegicus [1]; 10 mg/kg,58.6%
same,Ki,Cannabinoid receptor 2,24.5 µM
same,Activity,Mus musculus [20],-2.1 °C
same,MPE,Mus musculus [21],11.5%
same,Activity,Mus musculus [22],0.15 °C
same,MPE,Mus musculus [23],-0.15%
same,Activity,Mus musculus [24],33.75%
same,Activity,Mus musculus [25],13.25
same,Activity,Mus musculus [26],25
"O=C(NN1CCOCC1)C1=NN(c2ccc(Cl)cc2Cl)C(c2ccc(Cl)cc2)C1 (single isomer, unassigned; 30)",Activity,Rattus norvegicus [2],Active
same,Activity,Rattus norvegicus [3],Active
"O=C(NN1CCOCC1)C1=NN(c2ccc(Cl)cc2Cl)C(c2ccc(Cl)cc2)C1.O=S(=O)(O)c1ccccc1 (single isomer, unassigned; 33)",Inhibition,Rattus norvegicus [1],17.1%
Cl.O=C(NN1CCOCC1)C1=NN(c2ccc(Cl)cc2Cl)C(c2ccc(Cl)cc2)C1 (stereo in doubt; 29),Inhibition,Rattus norvegicus [1]; 10 mg/kg,42.2%
Cc1c(C(=O)NN2CCCCC2)nn(-c2ccc(Cl)cc2Cl)c1-c1ccc(Cl)cc1 [RIMONABANT],Cmax,[4],1920 ng/mL
same,Activity,Rattus norvegicus [2],Active
same,concentration at 3 h,[7],4250 ng/g
same,half-life,[9],26.6 h
same,AUC(0-inf),[10],41200 ng·h/mL
same,Activity,Rattus norvegicus [3],Active
same,concentration at 3 h,[12],450 ng/g
same,Tmax,[15],2.6 h
same,concentration at 3 h,[16],400 ng/mL
same,inhibition in vivo at 10 mg/kg,Rattus norvegicus [1],36.7%

# Source: ChEMBL document CHEMBL1138302, “Diaryl dihydropyrazole-3-carboxamides with significant in vivo antiobesity activity related to CB1 receptor antagonism: synthesis, biological evaluation, and molecular modeling in the homology model” (J Med Chem, 2007)
